Variants at the floor of the assay were thinned out.
B1: tRNA (parent)
chain: GUUCCGUUGGCGUAAUGGUAACGCGUCUCCCUCCUAAGGAGAAGACUGCGGGUUCGAGUCCCGUACGGAACG

Variants of: B1
Assay: yeast fitness relative to wild type (ratio to wild type); higher = fitter; tRNA-Arg(CCU), competitive growth, 37 C, YPD
Summary of the method: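 Changes in genotype frequencies gave Darwinian fitness relative to wild type. Frequencies were read by 100-nucleotide paired-end sequencing of gene amplicons before and after pooled Saccharomyces cerevisiae strains, carrying tRNA-Arg(CCU) gene variants at the native locus, were competed in YPD at 37°C for 24 hours in six replicates. A genotype was kept only with ≥ 100 starting reads, and estimates < 0.5 were set to 0.5.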

Variant	yeast fitness
U7C G56C	0.692
G9A C22G	0.869
C5G A40G	0.755
G9A A15G A43G C49G U53G	0.553
C33G G52A	0.582
U7A C24G C55G	≤ 0.5
C29U C49U	0.836
G6C U8A A45U U53C G67A A69C	0.775
C30U U47A G67C A70U	≤ 0.5
A20C A21G	0.953
C5A C29U	0.731
G17C C22U C30U A37U	≤ 0.5
C30G G67U	0.589
G56A C62G	0.643
A40G G44C A57G C60A	≤ 0.5
A14U G17A C22U C33G G67U	0.613
G10C C24G C34G U54G A70U	0.703
C31U G38C G52C	≤ 0.5
U13G U32G A45G C49U A70U	≤ 0.5
C5G C34G C62U	0.531
A43C C55U C66G	≤ 0.5
G18C G23C G48A	≤ 0.5
A21G C60A	0.577
A37C A70U	0.752

Variant	yeast fitness
G6C C24U G67C	0.537
U16C U26C	0.884
C5A C24A	0.727
A43G C46U	0.92
C62U A70U	0.996
C4G U26G	0.856
C4G A15C C66U	0.539
U13A C61A A65G	0.544
C49G G67U	0.695
C4G C24A C46U	0.608
U8C C30A	0.948
A21U A40G A57U C60G G68C	≤ 0.5
G25C C49U U54G	0.58
C5U C33U C62A	0.579
C24G A36C A40G A45U	≤ 0.5
U35C G68C	0.644
G6A G41C	0.863
U8A A15G C27A	0.549
U8A U19C A21C C66U	≤ 0.5
C22U C62U A65C	0.691
G10C C31A U35C A45U	≤ 0.5
U7G C24A C27A	≤ 0.5
G38C G39A A43C C60G A65C	0.518
U28G U54G A65C G67A	≤ 0.5

Variant	yeast fitness
C5A C22G G25A	≤ 0.5
C5U C61A G68A	≤ 0.5
C33G G44A G56A A65G	0.554
G9C G48C G58A A70U	0.552
A15G G18A C46U	0.645
U13A C66U	0.857
U2C C55A A57C G67C G68A	0.575
U3C U16C C49G	≤ 0.5
G9A G23C A45G	0.575
C22G C46G	0.974
G23A A40G C46G	≤ 0.5
G18A C30G G38C	0.529
C22U C33G A65G	≤ 0.5
G10A C31A C55U G63A	≤ 0.5
A14C C22U	0.61
A20G C24G C30G	≤ 0.5
A21U A40C A42U A43G C49U G50C C66U	≤ 0.5
A36G C60A	0.575
C55A G58A	0.55
C4A C34G G39C	≤ 0.5
U19A A36U	0.653
C22A G50C	0.627
C11U A20C U47G	≤ 0.5
U2A A21G C24A	≤ 0.5

Variant	yeast fitness
C5G G39A C49G C55U A57U	≤ 0.5
A37C G39C	0.534
U13A G18C A36G G41C C55U	0.55
G6A A57U	0.629
U53G U54A C62U	0.549
C5U G12C U32A U35A U54C	≤ 0.5
G6A U28A C30A	≤ 0.5
C11A U19G A36G C49U U54C A69C	≤ 0.5
C4A C5U U19A C66A	≤ 0.5
U7A U59A	0.778
A37U C55U A65U	≤ 0.5
U7G G58C C66U	0.645
C4U C22U C62U	0.62
C11G A14U C24A C61A	≤ 0.5
U16G C30U A65U	≤ 0.5
C5A U7C A36G	≤ 0.5
G17C G50A	0.616
U16C C22G C66U	0.721
C30U A40G C49U	0.632
U13A U19A C24G C27U C33G G52C	≤ 0.5
C5G A43G G67U	0.543
C5U U28G A40C	0.613
C5A U26C C27U	0.687
A14U A21G G39C A45G U53C	0.521

Variant	yeast fitness
C24G U26A C33U U54A	0.609
A20C C30G C46A U47G C49A G52A G58C U64G A65G	≤ 0.5
A20C A40C G48C	0.719
U54C G67C	0.944
U8A A40C C46U	≤ 0.5
U28A U64G	0.709
C27U G48A C49U	1.01
C5U A21G A42U G58A	1.02
G6A A14U A15U C31G	0.668
U19C G63A	0.918
G58C G63C	0.702
U53A A57U C60A A70U	≤ 0.5
U13A U28A C30G C46U G56C	≤ 0.5
G12A A15G A70U	0.682
C24A A42G U47C U59C	≤ 0.5
G44A C46G	0.928
G44A C46A	0.835
U2A A20C G52A	0.542
U8C G12A	0.714
U8A G10A G67U	≤ 0.5
A40G C46U U53G	≤ 0.5
C4A U7C A21C C22U G50C A70U	≤ 0.5
G12C C34U G44A G51C	≤ 0.5
G6A A15U U59A G68C	≤ 0.5

Variant	yeast fitness
U16A C34G U47A G52C	≤ 0.5
C5A U13C C29U G56C	≤ 0.5
G25A U32C G41A	0.546
C5A A20G A40G C49U	≤ 0.5
U47G C62U A65U	0.64
G25C C60G	0.665
U54G G67A	0.637
G17A C33G C66U	≤ 0.5
U7C U32C A45U G67A	≤ 0.5
U7A U19G A21U G67A	≤ 0.5
G10A C31U	0.662
A20U A21G C29G C49G G63C	≤ 0.5
U47G C60U A65C	≤ 0.5
G41A U54A	0.674
G38C G51A A57U	≤ 0.5
U13G C29U G48A G56A	0.55
U19G C34G A69C	0.504
C46G A65G	0.897
C24U A42G A43G	0.733
C4G A21G A36U	≤ 0.5
A40G C60U	0.674
A20G C27G A36G	0.504
A20G U26C G39A G50A	≤ 0.5
C5U A20U G50A U59C	0.544

Variant	yeast fitness
G23C U54C	0.502
C30U A45U	0.955
C30U A70U	0.962
C34U A36G A57G	≤ 0.5
A14G C61U	0.934
C5U G44A C55U	0.629
U3A G10C A36U A40C C60G	0.569
C11G A14U G48C	0.58
U32C G39A	0.928
G17C C27G C29A	≤ 0.5
U8G G17A A20C C22G C29G C34G G68A	0.606
G9A U13C A21U A36G A40C A69U	≤ 0.5
A20C C34G C66U	≤ 0.5
C4G C24A C34A U47C	≤ 0.5
G18C C34G G58C	≤ 0.5
G51C G56A G58C	≤ 0.5
C5U A45G A69G	0.909
G12C C31G C33G G48A	0.642
A37G C66A	0.63
A42C A45C G48A	0.958
U13C A43C	1.28
U3A G63A	0.772
C31G G68A	0.802
